# Experimental data from ChEMBL document CHEMBL2440043, “Synthesis and structure-activity relationship of 2-phenyliminochromene derivatives as inhibitors for aldo-keto reductase (AKR) 1B10” (Bioorg Med Chem, 2013).
# What was measured:
# [1] = biological target: T1, Aldo-keto reductase family 1 member B1 (Homo sapiens, UniProt P15121); assay: Inhibition of human recombinant N-terminal His6-tagged AKR1B1 expressed in Escherichia coli by fluorescence assay in presence of NADPH
# [2] = biological target: Aldo-keto reductase family 1 member B10 (Homo sapiens, UniProt O60218, Q303S); assay: Competitive inhibition of human recombinant AKR1B10 Q303S mutant expressed in Escherichia coli using geraniol as substrate by double-reciprocal plot analysis in presence of NADP+
# Procedure, shortened: (§1)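 Purified enzyme from E. coli, assayed by NADP⁺-linked geraniol oxidation at 25 °C. NADPH formation was read by fluorescence (ex 340 nm, em 455 nm). NADP⁺ was saturating at 0.25 mM, with five geraniol concentrations (25–200 μM) and three inhibitor concentrations. Ki came from replots of the slopes and intercepts of double-reciprocal plots; mean of at least three determinations.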
# [3] = biological target: T2, Aldo-keto reductase family 1 member B10 (Homo sapiens, UniProt O60218); assay: Competitive inhibition of wild-type human recombinant N-terminal His6-tagged AKR1B10 expressed in Escherichia coli using geraniol as substrate by double-reciprocal plot analysis in presence of NADP+; procedure, shortened: as §1
# Target sequence in this assay (O60218 whole entry): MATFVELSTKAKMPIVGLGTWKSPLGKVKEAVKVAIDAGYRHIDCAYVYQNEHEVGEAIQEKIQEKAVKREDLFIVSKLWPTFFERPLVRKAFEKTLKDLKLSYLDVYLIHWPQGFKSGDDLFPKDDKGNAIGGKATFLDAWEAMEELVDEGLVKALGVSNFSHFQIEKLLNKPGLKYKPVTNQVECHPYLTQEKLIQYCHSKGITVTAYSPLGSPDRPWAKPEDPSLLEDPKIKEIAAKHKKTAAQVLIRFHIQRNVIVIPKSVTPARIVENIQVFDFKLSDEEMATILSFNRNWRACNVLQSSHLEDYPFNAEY
# [4] = biological target: T2, Aldo-keto reductase family 1 member B10; assay: Inhibition of human recombinant N-terminal His6-tagged AKR1B10 expressed in Escherichia coli by fluorescence assay in presence of NADPH
# Target sequence in this assay (O60218 whole entry): as above
# [5] = biological target: Aldo-keto reductase family 1 member B10 (Homo sapiens, UniProt O60218, W220Y); assay: Competitive inhibition of human recombinant AKR1B10 W220Y mutant expressed in Escherichia coli using geraniol as substrate by double-reciprocal plot analysis in presence of NADP+
# Procedure, shortened: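 Trp220Tyr mutant purified from E. coli; geraniol oxidation with saturating NADP⁺ (0.25 mM) at 25 °C, followed by NADPH fluorescence (ex 340 nm, em 455 nm). Five geraniol levels (50–800 μM) were tested at three inhibitor concentrations. Ki came from slope and intercept replots of double-reciprocal plots; mean of at least three determinations.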
# [6] = biological target: T1, Aldo-keto reductase family 1 member B1; assay: Inhibition of human recombinant N-terminal His6-tagged AKR1B1 expressed in Escherichia coli at 10000 nM by fluorescence assay in presence of NADPH
# [7] = biological target: T2, Aldo-keto reductase family 1 member B10; assay: Inhibition of human recombinant N-terminal His6-tagged AKR1B10 expressed in Escherichia coli at 10000 nM by fluorescence assay in presence of NADPH
# Target sequence in this assay (O60218 whole entry, looked up): as the sequence (O60218 whole entry) above
# Sequence of Aldo-keto reductase family 1 member B10 (Homo sapiens, UniProt O60218, Q303S) (O60218 whole entry Q303S): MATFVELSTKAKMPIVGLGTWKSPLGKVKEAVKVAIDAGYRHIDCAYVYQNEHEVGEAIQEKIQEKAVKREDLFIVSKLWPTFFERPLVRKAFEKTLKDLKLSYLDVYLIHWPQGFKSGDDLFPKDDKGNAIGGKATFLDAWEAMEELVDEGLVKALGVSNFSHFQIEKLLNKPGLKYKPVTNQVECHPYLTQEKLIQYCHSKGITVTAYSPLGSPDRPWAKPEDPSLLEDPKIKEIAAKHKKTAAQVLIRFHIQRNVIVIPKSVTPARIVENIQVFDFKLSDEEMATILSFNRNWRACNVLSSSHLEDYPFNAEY
# Sequence of Aldo-keto reductase family 1 member B10 (Homo sapiens, UniProt O60218, W220Y) (O60218 whole entry W220Y): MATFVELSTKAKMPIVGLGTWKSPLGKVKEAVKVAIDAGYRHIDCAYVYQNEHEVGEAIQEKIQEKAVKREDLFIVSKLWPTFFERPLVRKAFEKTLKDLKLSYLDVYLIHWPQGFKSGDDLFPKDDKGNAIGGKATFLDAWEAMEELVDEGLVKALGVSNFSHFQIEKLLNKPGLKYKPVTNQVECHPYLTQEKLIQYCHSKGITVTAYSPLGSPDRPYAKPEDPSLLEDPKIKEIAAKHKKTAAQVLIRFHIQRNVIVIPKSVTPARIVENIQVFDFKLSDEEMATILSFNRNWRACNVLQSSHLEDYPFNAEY
SMILES,IC50 [1] [nM],IC50 [4] [nM],also measured
COc1ccc(/N=c2\oc3cc(O)ccc3cc2C(=O)NCc2ccccc2)cc1,24,4.7,Ki [2]: 3.8 nM; Ki [3]: 1.3 nM; Ki [5]: 51 nM
COc1ccc(/N=c2\oc3cc(O)ccc3cc2C(=O)NCCCO)cc1,29,8.8,
COc1ccc(/N=c2\oc3cc(O)ccc3cc2C(=O)NC(C)C)cc1,6.7,9.7,
COc1ccc(/N=c2\oc3cc(O)ccc3cc2C(=O)NCC(C)C)cc1,28,16,
O=C(O)Cc1ccc(/N=c2\oc3cc(O)ccc3cc2C(=O)Nc2ccccn2)cc1,20,13,
COc1ccc(/N=c2\oc3cc(O)ccc3cc2C(=O)NCCO)cc1,20,11,
COc1ccc(/N=c2\oc3ccccc3cc2C(=O)Nc2ccccn2)cc1,,,inhibition [6]: < 30%
COc1ccc(/N=c2\oc3cc(O)ccc3cc2C(=O)NC2CCCCC2)cc1,27,11,
O=C(Nc1ccccn1)c1cc2ccc(O)cc2o/c1=N\c1ccccc1,34,12,
CCCCNC(=O)c1cc2ccc(O)cc2o/c1=N\c1ccc(OC)cc1,28,18,

# More lines, main results first:
IC50 [1] [nM],IC50 [4] [nM],SMILES,also measured
> 10000,,COc1ccc(/N=c2\oc3cccc(O)c3cc2C(=O)Nc2ccccn2)cc1,inhibition [6]: < 30%
24,6.8,O=C(Nc1ccccn1)c1cc2ccc(O)cc2o/c1=N\c1ccc(O)cc1,
12,13,O=C(Nc1ccccn1)c1cc2ccc(O)cc2o/c1=N\c1ccc(I)cc1,
26,8.6,Cc1ccc(/N=c2\oc3cc(O)ccc3cc2C(=O)Nc2ccccn2)cc1,
19,7.6,O=C(O)c1ccc(/N=c2\oc3cc(O)ccc3cc2C(=O)Nc2ccccn2)cc1,
> 10000,> 10000,COc1ccc(/N=c2\oc3c(O)cccc3cc2C(=O)Nc2ccccn2)cc1,inhibition [7]: < 30%; inhibition [6]: < 30%
> 10000,> 10000,COc1ccc(/N=c2\oc3ccc(O)cc3cc2C(=O)Nc2ccccn2)cc1,inhibition [7]: < 30%; inhibition [6]: < 30%
25,14,O=C(Nc1ccccn1)c1cc2ccc(O)cc2o/c1=N\c1ccc(Br)cc1,
